Laboratory results as given in ChEMBL document CHEMBL1128479, “Synthesis and structure-activity relationships of stilbene retinoid analogs substituted with heteroaromatic carboxylic acids” (J Med Chem, 1995).

What was measured:
[1] = tested on: HL-60; test: Transglutaminase activity in HL-60 cdm-1 cells; assay type: functional, cell-based; settings: Homo sapiens
Summary of the method: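 Log-phase cells in RPMI 1640 with insulin/transferrin/selenide were pretreated with 1.25% DMSO for 18 h, then resuspended with retinoid or 0.1% ethanol control for 24 h. Lysate Tgase was measured as Ca2+-dependent [3H]putrescine conjugation to N,N-dimethylcasein.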

[2] = species: Mus musculus; test: Inhibition of tumor-promoter-induced ornithine decarboxylase in TPA-treated female hairless mice; assay type: functional
Summary of the method: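 Retinoids were applied dorsally in 100 μL acetone 1 h before TPA (40 nmol/mouse in acetone). Mice were killed 4 h later, epidermis scraped after 55 °C for 30 s, and homogenate supernatant assayed for ODC by 14CO2 release (benzethonium hydroxide trap). Activity was normalized to protein.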

[3] = species: Mus musculus; test: In vitro inhibition of chondrogenesis in mouse embryo limb bud cells; assay type: functional, cell-based
Summary of the method: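 Micromass cultures of day 11 mouse embryo forelimb bud cells (trypsin-EDTA dissociated, 200 000 cells/spot) in Eagle's MEM + 10% FBS. Retinoids 0.01 ng/mL–10 μg/mL (0.03 nM–30 μM) were added 24 h after plating, with ethanol vehicle (<1%). Cultures ended at 96 h, formalin/cetylpyridinium fixed, and cartilage nodules counted by image scan. Four replicates per concentration; IC50 from logarithmic curve fit.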

[4] = molecular target: T1, Retinoic acid receptor RXR-alpha (Homo sapiens, UniProt P19793); test: Transcriptional activation of Retinoid X receptor RXR alpha
T1 sequence (P19793 whole entry): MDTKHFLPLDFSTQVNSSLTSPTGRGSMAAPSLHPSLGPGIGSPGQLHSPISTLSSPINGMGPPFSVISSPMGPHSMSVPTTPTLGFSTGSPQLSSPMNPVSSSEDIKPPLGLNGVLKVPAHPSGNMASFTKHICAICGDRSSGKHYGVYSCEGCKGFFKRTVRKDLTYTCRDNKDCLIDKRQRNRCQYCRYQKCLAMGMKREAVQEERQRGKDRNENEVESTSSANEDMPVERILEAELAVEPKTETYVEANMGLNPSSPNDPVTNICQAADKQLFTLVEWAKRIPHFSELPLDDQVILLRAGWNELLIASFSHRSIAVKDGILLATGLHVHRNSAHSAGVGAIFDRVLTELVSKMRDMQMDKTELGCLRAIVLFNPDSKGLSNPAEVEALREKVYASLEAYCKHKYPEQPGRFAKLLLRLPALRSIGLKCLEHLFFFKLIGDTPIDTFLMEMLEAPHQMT

[5] = molecular target: T2, Retinoic acid receptor beta (Homo sapiens, UniProt P10826); test: Transcriptional activation of Retinoic acid receptor RAR beta
T2 sequence (P10826 whole entry): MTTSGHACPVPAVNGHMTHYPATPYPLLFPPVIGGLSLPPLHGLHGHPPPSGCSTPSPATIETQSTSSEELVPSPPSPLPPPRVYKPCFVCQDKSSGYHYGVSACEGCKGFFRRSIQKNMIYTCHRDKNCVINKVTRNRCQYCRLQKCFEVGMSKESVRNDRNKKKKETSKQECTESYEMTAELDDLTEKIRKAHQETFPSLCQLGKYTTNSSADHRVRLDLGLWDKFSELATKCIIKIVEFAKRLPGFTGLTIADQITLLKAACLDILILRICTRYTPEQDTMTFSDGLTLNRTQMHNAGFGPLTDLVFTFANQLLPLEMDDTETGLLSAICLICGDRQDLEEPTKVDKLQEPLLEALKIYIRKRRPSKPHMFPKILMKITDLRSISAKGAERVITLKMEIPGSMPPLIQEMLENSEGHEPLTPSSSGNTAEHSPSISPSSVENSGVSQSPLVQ

[6] = molecular target: T3, Retinoic acid receptor alpha (Homo sapiens, UniProt P10276); test: Transcriptional activation of Retinoic acid receptor RAR alpha
T3 sequence (P10276 whole entry): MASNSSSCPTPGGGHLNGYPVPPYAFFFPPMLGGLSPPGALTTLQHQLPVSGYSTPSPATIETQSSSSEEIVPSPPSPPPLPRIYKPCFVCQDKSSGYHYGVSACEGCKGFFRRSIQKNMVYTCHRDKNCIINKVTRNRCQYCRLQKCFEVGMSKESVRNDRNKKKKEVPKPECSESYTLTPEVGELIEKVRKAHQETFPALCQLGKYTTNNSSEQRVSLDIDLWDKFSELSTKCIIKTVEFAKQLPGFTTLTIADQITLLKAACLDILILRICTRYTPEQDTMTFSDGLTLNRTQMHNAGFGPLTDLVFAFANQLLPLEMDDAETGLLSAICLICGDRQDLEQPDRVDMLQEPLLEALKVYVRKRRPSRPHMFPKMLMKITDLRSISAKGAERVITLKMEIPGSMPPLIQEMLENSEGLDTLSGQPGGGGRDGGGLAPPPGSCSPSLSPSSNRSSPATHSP

[7] = molecular target: T4, Retinoic acid receptor gamma (Homo sapiens, UniProt P13631); test: Transcriptional activation of Retinoic acid receptor RAR gamma
T4 sequence (P13631 whole entry): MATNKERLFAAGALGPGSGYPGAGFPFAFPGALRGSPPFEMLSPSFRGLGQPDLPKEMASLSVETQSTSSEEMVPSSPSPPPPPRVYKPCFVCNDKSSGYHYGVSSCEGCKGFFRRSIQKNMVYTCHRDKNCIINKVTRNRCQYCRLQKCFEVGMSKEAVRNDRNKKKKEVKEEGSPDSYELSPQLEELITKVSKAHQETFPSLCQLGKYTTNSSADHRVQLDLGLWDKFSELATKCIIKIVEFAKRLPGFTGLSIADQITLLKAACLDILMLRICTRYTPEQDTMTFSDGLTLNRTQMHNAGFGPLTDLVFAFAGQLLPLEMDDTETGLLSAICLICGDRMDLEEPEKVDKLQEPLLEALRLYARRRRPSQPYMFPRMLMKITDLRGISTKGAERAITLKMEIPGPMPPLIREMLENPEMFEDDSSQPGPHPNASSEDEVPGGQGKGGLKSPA

| SMILES | EC50 [1] [nM] | IC80 [2] [nmol] | IC50 [3] [nM] | EC50 [4] [nM] | EC50 [5] [nM] | EC50 [6] [nM] | EC50 [7] [nM] |
| --- | --- | --- | --- | --- | --- | --- | --- |
| C/C(=C\c1ccc(C(=O)O)cc1)c1ccc2c(c1)C(C)(C)CCC2(C)C | > 1000 | 0.08 | 0.06 | > 10000 |  |  |  |
| C/C(=C\c1csc(C(=O)O)c1)c1cc2c(cc1C)C(C)(C)CCC2(C)C |  |  |  | 112 | 1080 | > 10000 | > 10000 |
| C/C(=C\c1ccc(C(=O)O)cc1)c1cc2c(cc1C)C(C)(C)CCC2(C)C | 10 | 1.2 | 8 |  |  |  |  |
| C/C(=C\c1ccc(C(=O)O)s1)c1cc2c(cc1C)C(C)(C)CCC2(C)C | 5 | 5.4 | 15 | 11 | 23 | > 10000 | 37 |
| C/C(=C\c1ccc(C(=O)O)cn1)c1cc2c(cc1C)C(C)(C)CCC2(C)C |  |  |  | 105 | 21 | 2690 | 374 |
| C/C(=C\c1cc(C(=O)O)cs1)c1cc2c(cc1C)C(C)(C)CCC2(C)C | 20 | > 300 | 63 | 201 | > 10000 | > 10000 | > 10000 |
| C/C(=C\c1cccc(C(=O)O)c1)c1cc2c(cc1C)C(C)(C)CCC2(C)C |  |  |  | > 10000 | > 10000 | > 10000 | > 10000 |
| C/C(=C\c1ccc(C(=O)O)o1)c1cc2c(cc1C)C(C)(C)CCC2(C)C |  |  |  | 592 | > 10000 | > 10000 | > 10000 |
| CC1=C(/C=C/C(C)=C\C=C\C(C)=C\C(=O)O)C(C)(C)CCC1 [ALITRETINOIN] | 2 | 3.6 | 58 |  |  |  |  |
| CC1=C(/C=C/C(C)=C/C=C/C(C)=C/C(=O)O)C(C)(C)CCC1 [TRETINOIN] | 5 | 1.4 | 31 |  |  |  |  |
